Published values from different studies.
CDK5 with p25: Cyclin-dependent kinase 5, with p25 (CDK5, Homo sapiens, UniProt Q00535)
CDK5: Cyclin-dependent kinase 5 (CDK5, Homo sapiens, UniProt Q00535)

SMILES	target	effect on	mode	method	concentration	endpoint	value
CC(C)S(=O)(=O)c1ccc2nccc(Nc3ccc4sc(C5CCCC5)nc4c3)c2c1	CDK5 with p25	enzyme activity	inhibitor		1 µM	activity vs control	97.5%
COc1ccc2[nH]c3c4[nH]c5ccc(OC)cc5c4c4c(c3c2c1)C(=O)NC4=O	CDK5	binding		competition with immobilised ligand	1 µM	remaining binding	75%
CO[C@@H]1[C@H](N(C)C(=O)c2ccccc2)C[C@H]2O[C@]1(C)n1c3ccccc3c3c4c(c5c6ccccc6n2c5c31)C(=O)NC4	CDK5	enzyme activity	inhibitor		1 µM	inhibition	0%
C[C@]1(O)CCCN(c2nc(Nc3ccc(S(=O)(=O)N[C@H]4CC[C@H](CN5CCN(c6ccc(C7CCC(=O)NC7=O)cc6F)CC5)CC4)cc3F)ncc2C(F)(F)F)C1 (stereo partly shown)	CDK5	binding		competition with immobilised ligand	1 µM	remaining binding	59%
COc1ccc2oc(-c3ccc4nc(N)oc4c3)c/c(=N\c3ccccc3NC(=O)CCN)c2c1	CDK5 with p25	binding			1 µM	remaining binding	102%
CC#CC(=O)N1CCC[C@H]1c1nc(-c2ccc(C(=O)Nc3ccccn3)cc2)c2c(N)nccn12	CDK5	enzyme activity	inhibitor		1 µM	inhibition	0%
C1=C/COCc2cc(ccc2OCCN2CCCC2)Nc2nccc(n2)-c2cccc(c2)COC/1	CDK5	binding			0.1 µM	remaining binding	100%
CCCCC(=O)Nc1ccc(-c2ccc3ncn(CCC)c(=O)c3c2)cn1	CDK5	binding		competition with immobilised ligand	0.5 µM	remaining binding	78%
C[C@]1(O)CCCN(c2nc(Nc3ccc(S(=O)(=O)N[C@H]4CC[C@H](CN5CCN(c6ccc(C7CCC(=O)NC7=O)cc6F)CC5)CC4)cc3Cl)ncc2C(F)(F)F)C1 (stereo partly shown)	CDK5	binding		competition with immobilised ligand	1 µM	remaining binding	72%
Cc1ccc(NC(=O)c2ccnc(C(F)(F)F)c2)cc1-c1cc(OCCO)nc(N2CCOCC2)c1	CDK5	binding		competition with immobilised ligand	1 µM	remaining binding	95%
